Data taken from ChEMBL document CHEMBL4765234 (J Med Chem, 2016).
Converted amounts (≈) assume the structure as drawn. The source made the active and inactive calls. The rule behind the calls is not given here.

Columns and labels:
RXR alpha/PPAR gamma = biological target: T1, RXR alpha/PPAR gamma (Homo sapiens, UniProt P19793+P37231); experiment: Agonist activity at human CMV-fused […]/RXRalpha (unknown origin) expressed in African green monkey CV1 cells transfected with luciferase plasmid measured after 24 hrs by luciferase reporter gene assay; type: cell-based, CV-1
T1 sequence (P37231 whole entry): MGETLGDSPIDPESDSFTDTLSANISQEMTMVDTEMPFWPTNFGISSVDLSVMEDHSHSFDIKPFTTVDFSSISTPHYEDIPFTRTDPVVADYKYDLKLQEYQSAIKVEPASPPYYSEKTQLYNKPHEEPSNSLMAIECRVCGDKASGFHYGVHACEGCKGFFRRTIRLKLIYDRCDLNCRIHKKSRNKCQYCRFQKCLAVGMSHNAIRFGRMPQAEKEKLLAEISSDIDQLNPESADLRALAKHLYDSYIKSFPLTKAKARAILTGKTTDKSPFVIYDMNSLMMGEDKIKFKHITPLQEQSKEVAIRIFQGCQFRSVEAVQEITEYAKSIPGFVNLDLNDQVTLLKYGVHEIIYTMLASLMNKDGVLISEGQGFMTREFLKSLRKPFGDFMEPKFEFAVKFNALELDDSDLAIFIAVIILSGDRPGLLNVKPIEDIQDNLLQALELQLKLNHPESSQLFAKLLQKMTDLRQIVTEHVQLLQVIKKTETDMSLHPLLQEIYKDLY
T1 sequence (P19793 whole entry): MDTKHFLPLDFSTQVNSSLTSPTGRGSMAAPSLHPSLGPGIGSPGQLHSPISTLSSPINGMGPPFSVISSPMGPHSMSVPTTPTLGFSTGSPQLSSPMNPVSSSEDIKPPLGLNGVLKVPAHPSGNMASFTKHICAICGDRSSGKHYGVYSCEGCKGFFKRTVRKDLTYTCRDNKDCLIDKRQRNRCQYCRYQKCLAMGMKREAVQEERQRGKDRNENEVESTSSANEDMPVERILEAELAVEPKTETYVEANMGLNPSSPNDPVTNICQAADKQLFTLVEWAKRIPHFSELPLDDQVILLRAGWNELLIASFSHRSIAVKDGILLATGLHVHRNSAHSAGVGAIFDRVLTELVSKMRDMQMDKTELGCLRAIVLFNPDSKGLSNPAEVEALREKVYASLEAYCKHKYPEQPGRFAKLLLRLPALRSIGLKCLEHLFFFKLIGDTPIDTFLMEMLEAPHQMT
In short: (§1)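 CV1 cells were transfected, in DMEM with 5% charcoal-stripped FBS, with CMV-driven full PPARγ and RXRα plus a 2×PPRE TK-promoter luciferase reporter. After overnight growth, cells were replated at 15000/well for 4 h, then treated with 0.17 nM–10 μM in half-log dilutions for 24 h. Lysate luminescence was expressed as % of the maximum from 10 μM reference PPARγ agonist and fit to a 4-parameter logistic.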

Rattus norvegicus [1] = experiment: Hypoglycemic activity in Zucker fatty diabetes mellitus rat model assessed as increase in insulin levels in plasma at 0.03 to 1 mg/kg, po administered for 21 days and measured at 10 to 60 mins post glucose challenge on day 21 by OGTT; type: functional, organism-based; settings: dose 0.03-1 mg/kg, time 21.0 day
[2] = Clearance in human liver microsomes by LC-MS/MS analysis; type: ADME, Microsome
Rattus norvegicus [3] = experiment: Hypoglycemic activity in Zucker fatty diabetes mellitus rat model assessed as increase in insulin levels in plasma at 0.03 to 1 mg/kg, po administered for 21 days and measured at 10 to 60 mins post glucose challenge on day 1 by OGTT; type: functional, organism-based; settings: dose 0.03-1 mg/kg, time 21.0 day
Rattus norvegicus [4] = experiment: Hypoglycemic activity in Zucker fatty diabetes mellitus rat model assessed as reduction in blood glucose level administered orally for 21 days and measured at 10 to 60 mins post glucose challenge on day 1 by OGTT; type: functional, organism-based; settings: dose 0.03-1 mg/kg, time 21.0 day
[5] = Solubility of the compound in FaSSIF; type: physicochemical
[6] = Solubility of the compound in 0.01 N HCl; type: physicochemical
[7] = Aqueous solubility of the compound at pH 7.4; type: physicochemical; settings: buffer
[8] = Lipophilicity, logP of compound; type: physicochemical; settings: octanol/water
[9] = biological target: RXR alpha/PPAR gamma (Homo sapiens) (UniProt P37231+P19793); experiment: Agonist activity at human CMV-fused PPARgamma […]/RXRalpha (unknown origin) expressed in African green monkey CV1 cells transfected with luciferase plasmid assessed as maximum efficacy measured after 24 hrs by luciferase reporter gene assay relative to control; type: cell-based; settings: CV-1; in short: as §1
Mus musculus = experiment: Hypoglycemic activity in Balb/c mouse assessed as increase in insulin secretion at 0.03 to 3 mg/kg, po administered 60 mins prior to glucose challenge and measured at 3 to 7 mins by IPGTT; type: functional, organism-based; settings: dose 0.03-3 mg/kg
[10] = Drug metabolism in mouse hepatocytes assessed as glucuronidation by LC-MS/MS analysis; type: ADME, cell-based, Hepatocyte
[11] = biological target: T2, Peroxisome proliferator-activated receptor alpha (Homo sapiens, UniProt Q07869); experiment: Agonist activity at human Gal4-fused PPARalpha LBD expressed in African green monkey CV1 cells cotransfected with pRL-SV40 plasmid measured after 24 hrs by luciferase reporter gene assay; type: cell-based, CV-1
T2 sequence (Q07869 whole entry): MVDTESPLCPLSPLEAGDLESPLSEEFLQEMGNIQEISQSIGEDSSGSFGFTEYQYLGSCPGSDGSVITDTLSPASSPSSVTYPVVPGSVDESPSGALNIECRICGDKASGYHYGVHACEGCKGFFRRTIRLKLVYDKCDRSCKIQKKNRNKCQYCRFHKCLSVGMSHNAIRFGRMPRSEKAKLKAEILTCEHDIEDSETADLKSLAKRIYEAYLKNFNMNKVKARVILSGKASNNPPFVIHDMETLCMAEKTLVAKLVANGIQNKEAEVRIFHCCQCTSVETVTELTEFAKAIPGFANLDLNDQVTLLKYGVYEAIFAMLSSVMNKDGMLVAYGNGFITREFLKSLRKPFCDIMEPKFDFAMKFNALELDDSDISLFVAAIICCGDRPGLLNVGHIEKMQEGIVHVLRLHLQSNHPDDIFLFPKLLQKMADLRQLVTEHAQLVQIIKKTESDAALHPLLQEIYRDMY
In short: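 CV1 African green monkey kidney cells were cotransfected, in DMEM with 5% charcoal-stripped FBS, with two plasmids: an SV40-driven Gal4 DBD–PPARα or PPARδ LBD hybrid, and a 5×Gal4-element firefly luciferase reporter. Cells were replated at 15000/well for 4 h, then exposed to 0.17 nM–10 μM in half-log steps for 24 h. Luciferase was read, normalized to maximum from 10 μM reference agonist, and fit by a 4-parameter model.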

SMILES	EC50 (RXR alpha/PPAR gamma) [µM]	Activity (Rattus norvegicus [1])	CLH [2] [h⁻¹]	Activity (Rattus norvegicus [3])	Activity (Rattus norvegicus [4])	solubility [5] [µg/mL]	solubility [6] [µg/mL]	solubility [7] [µM]	logP [8]	Emax [9] [%]	Activity (Mus musculus)	Drug metabolism [10]	EC50 [11] [µM]
CC#C[C@@H](CC(=O)O)c1ccc(OCc2ccc(CN3CCCc4cccc(OC)c43)s2)cc1	> 10	Active	0.0048	Active	Dose-dependent effect	35 (≈ 73.6 µM)	46 (≈ 96.7 µM)	> 100	5.2	8	Active	Metabolite_Detected	> 10
CC#C[C@@H](CC(=O)O)c1ccc(OCc2ccc(CN3CCC4(C=Cc5ccccc54)CC3)cc2)cc1 [LY2881835]	> 10	Active	0.033	Active	Dose-dependent effect	7 (≈ 14.2 µM)	13 (≈ 26.4 µM)	61 (≈ 30 µg/mL)	4.9	7	Active	Metabolite_Detected	> 10
CC#C[C@@H](CC(=O)O)c1ccc(OCc2ccc(CN3CCC4(CCc5ccccc54)CC3)s2)cc1	> 10	Active	0.109	Active	Dose-dependent effect	6 (≈ 12 µM)	55 (≈ 110 µM)	89 (≈ 44.5 µg/mL)	5	15	Active	Metabolite_Detected	> 10
